# Rows were chosen to be rich in hits. Some 3.5% of all compounds tested hit in one or more screens of this group.
# MrgX1 allo act – allosterically activates human MrgX1 receptor signaling | Q96LB2 | MrgX1-HEK293, Fluo-4 calcium flux, FDSS; hits give high values | B-score at 10 µM | 310,000 tested, 0.63% active | AID 588675;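 active = plate-corrected calcium response at least 3 library SD above typical, normal starting fluorescence, not activating the receptor alone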;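 also: compound read alongside a low EC10 to EC30 dose of BAM8-22 agonist; peak minus trough fluorescence over baseline measured at the second addition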
# Target sequence (Q96LB2 whole entry, looked up): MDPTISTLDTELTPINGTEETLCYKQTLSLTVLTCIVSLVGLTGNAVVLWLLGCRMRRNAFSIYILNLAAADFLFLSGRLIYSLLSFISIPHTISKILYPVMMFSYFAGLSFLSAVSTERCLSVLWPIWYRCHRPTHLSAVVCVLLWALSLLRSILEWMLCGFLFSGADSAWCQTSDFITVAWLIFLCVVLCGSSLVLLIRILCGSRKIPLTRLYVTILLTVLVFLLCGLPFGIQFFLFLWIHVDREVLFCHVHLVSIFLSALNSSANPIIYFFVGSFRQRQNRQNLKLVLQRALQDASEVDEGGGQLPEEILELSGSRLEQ
# RGS4 act – RGS4 potentiation or activation | 310,000 tested, 0.92% active | HEK293 M3R/inducible RGS4, carbachol calcium flux Fluo4; hits give low values | B-score at 10 µM;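 active = B-score of the integrated calcium signal more than 4 SD below the library mean, with starting fluorescence not abnormally high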;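 also: negative B-score means reduced calcium response which marks RGS4 activation or potentiation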
#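 System – HEK293 FlpIn-TREx cells, stable M3R, doxycycline-inducible RGS4 · Reagent – ECmax carbachol challenge · Times – compound preincubation 20 min at room temperature before agonist · Technique – Fluo4 fluorescence kinetic imaging of calcium · Measure – B score of integrated Fluo4 ratio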
# MrgX1 antagonist – human MrgX1 receptor antagonism, primary screen; B-score at 10 µM; 310,000 tested, 1.3% active; MRGX1-HEK293 calcium flux, Fluo-4, BAM8-22 antagonism; hits give low values; Q96LB2;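 active = calcium-response B-score plate-corrected more than 3 library SD below zero, starting fluorescence within 5 deviations, no agonist response on first addition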;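 also: peak minus trough fluorescence over baseline after final BAM8-22 challenge near maximal dose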
# RGS4 inh – inhibitors of human RGS4 | P49798 | HEK293 M3R/RGS4 inducible, Fluo-4 calcium flux; hits give high values; triggered by carbachol at its EC20 | B-score at 10 µM | 310,000 tested, 0.45% active | AID 463165;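 active = B-score, a plate-corrected calcium signal, over three deviations above library mean, with baseline fluorescence within five deviations of library mean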;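 also: RGS4 expression induced by doxycycline in cells with stable M3 receptor; B-score is computed from the integrated fluorescence ratio over baseline after carbachol; higher B-score means a larger calcium signal and so more RGS4 inhibition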
# Target sequence (P49798 whole entry, looked up): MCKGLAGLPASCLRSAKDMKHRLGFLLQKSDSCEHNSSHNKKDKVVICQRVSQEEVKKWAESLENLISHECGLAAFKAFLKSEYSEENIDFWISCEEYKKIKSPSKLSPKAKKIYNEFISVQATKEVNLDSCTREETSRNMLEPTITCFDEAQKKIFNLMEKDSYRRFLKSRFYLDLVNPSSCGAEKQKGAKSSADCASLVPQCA
# MrgX1 agonist – human MrgX1 receptor agonism, primary screen. Q96LB2. MrgX1-HEK293 cells, Fluo-4 calcium fluorescence, agonist mode; hits give high values. B-score at 10 µM. 310,000 tested, 0.44% active. AID 588627;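 active = calcium response B-score plate-corrected fluorescence ratio at least 3 library SD, with starting fluorescence B-score inside 5 SD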
#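 Material – MrgX1-expressing HEK293 cells · Input – 15,000 cells seeded per well · Dosing – compound as first of three additions · Times – overnight seeding, then 1 h dark dye loading · Measured by – kinetic Fluo-4 NW fluorescence of intracellular calcium · Read-out – B-scored fluorescence response ratio · Benchmarks – positive and negative control wells on each plate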
# RGS4 inh valid – validation of RGS4 inhibitors | shares compounds with RGS4 inh | HEK293 M3R/RGS4, carbachol calcium Fluo-4 fluorescence; carbachol added at its EC20; 0 = buffer wells, 100 = carbachol control | 1,700 tested, 65% active | calcium response, % at 10 µM;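 active = duplicate-averaged calcium response above the buffer-only control mean plus 5 SD of those controls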;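 also: integrated fluorescence ratio F max minus min over baseline F0; higher response in RGS4-induced cells means RGS4 inhibition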
# RGS4 uninduced – non-induced cell nonspecific activity of RGS4 inhibitors; shares compounds with RGS4 inh; HEK293 M3R non-induced, carbachol calcium Fluo-4; submaximal (EC20) carbachol stimulus; buffer wells 0%, carbachol control wells 100%; activity (percent), % at 10 µM; 1,900 tested, 20% active; AID 493000; call rule not given here;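 also: RGS4 induction absent so cells express M3R without RGS4; higher means more calcium signal and flags a non-specific hit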
# M3R basal Ca ctr – signal in non-induced cells without carbachol, RGS4 inhibitor counter-screen; calcium response (agonist-mode artifact), % at 10 µM; HEK293 M3R/RGS4 non-induced, Fluo-4 calcium, no carbachol; normalised: buffer wells 0%, carbachol wells 100%; AID 493001; 1,900 tested, 22% active; shares compounds with RGS4 inh;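 active = duplicate-averaged calcium rise in uninduced cells above buffer wells' mean plus 5 SD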
# Numbers without * were called inactive; i = inactive; nt = not tested or not shown.
SMILES,MrgX1 allo act,RGS4 act,MrgX1 antagonist,RGS4 inh,MrgX1 agonist,RGS4 inh valid,RGS4 uninduced,M3R basal Ca ctr
Cc1[nH]c2ccccc2c1C(=O)C(C)OC(=O)c1ccccc1NCCO (stereo unspecified),i,i,i,i,i,nt,nt,nt
CCOC(=O)C(=Cc1ccc(-n2ccnc2)cc1)C(=O)OCC,i,i,i,13.1*,i,18.5%*,i,i
CCc1ccccc1-n1ncc(C(=O)Nc2ccccc2OC)c1C,i,i,i,7.41*,i,i,i,31.5%*
O=c1[nH]c2ccccc2nc1-c1ccccc1,i,i,i,i,i,nt,nt,nt
Cc1ccc(NCC(=O)N/N=C/c2cccc(Oc3ccccc3)c2)cc1,i,i,i,13.4*,i,20.0%*,i,i
CCOc1cccc(-c2c(C(=O)N/N=C/c3ccoc3)nnn2-c2nonc2N)c1,i,i,i,i,i,i,i,i
COc1ccc(OC)c(C2C(C(=O)c3ccc(C)o3)=C(O)C(=O)N2c2cc(C)on2)c1 (stereo unspecified),i,i,i,i,i,nt,nt,nt
CCOc1ccc(NC(=O)CSc2nc3ccsc3c(=O)n2CCC(=O)O)cc1,i,i,i,i,i,nt,nt,nt
Cc1ccc(-c2nc3cnccn3c2Nc2c(C)cccc2C)o1,i,i,i,6.35*,i,8.0%*,i,25.5%*
O=C(CN1CCN(Cc2ccccc2)CC1)NC(=O)NC1CCCCC1,i,i,i,i,i,nt,nt,nt
COc1ccccc1CN=C1NC(=O)C(CC(=O)Nc2ccc(C(C)=O)cc2)S1 (stereo unspecified),i,i,i,i,i,i,i,i
O=C(NN=C1CCCC1)c1[nH]c2ccc(Cl)cc2c1-c1ccccc1,i,i,i,11.4*,i,49.5%*,i,i
COc1cc(/C=C2/C(=O)ON=C2c2ccccc2)ccc1O,i,i,i,11.2*,27.7*,38.0%*,i,97.0%*
O=C(CCN1CCN(c2ccccc2)CC1)c1ccc(Cl)cc1,i,i,i,23.9*,i,i,35.0%*,19.5%*
S=C(NCCc1c[nH]c2ccccc12)NC1CCCCC1,i,i,i,i,i,nt,nt,nt
OC(COc1ccc2ccccc2c1Br)Cn1cnc(-c2ccccc2)c1 (stereo unspecified),i,i,i,9.28*,i,10.0%*,i,i
Cc1ccc(-c2csc(NC(=O)c3ccco3)n2)cc1C,i,i,i,24.9*,i,56.0%*,34.5%*,i
CC1=NN(c2ccc(Cl)cc2)C(=O)C1C(c1cccc(O)c1)c1c(C)[nH]n(-c2ccc(Cl)cc2)c1=O (stereo unspecified),i,i,i,i,i,nt,35.5%*,i
CCOC(=O)[C@@H]1[C@H]2COc3ccc(Br)cc3[C@@H]2N2C(=O)N(c3ccc(OC)cc3)C(=O)[C@]12C,i,i,i,i,i,nt,nt,nt
C/C(=N\NC(=O)c1nnn(-c2nonc2N)c1CSc1ccc(Cl)cc1)c1cccnc1,i,i,i,i,i,nt,nt,nt
O=[N+]([O-])c1ccccc1N/N=C/c1c[nH]c2ccccc12,i,i,i,i,i,nt,nt,nt
Cc1cc(Br)cc2c1N(C)C(=O)C2(c1ccc(O)cc1)c1ccc(O)cc1,i,i,i,27.1*,i,75.5%*,43.0%*,i
O=C(C1CCN(S(=O)(=O)c2cccs2)CC1)N1CCc2ccccc2C1,i,i,i,i,i,nt,nt,nt
COc1ccc(N2C(=O)/C(=C/c3ccc([N+](=O)[O-])cc3)C=C2c2ccccc2)cc1,i,i,i,i,i,nt,nt,nt
NC(=O)c1cccnc1OCC(F)(F)F,i,i,i,i,i,nt,nt,nt
SMILES,MrgX1 allo act,RGS4 act,MrgX1 antagonist,RGS4 inh,MrgX1 agonist,RGS4 inh valid,RGS4 uninduced,M3R basal Ca ctr
COc1ccc(-c2csc(NC(=O)c3ccco3)n2)cc1,i,i,i,i,i,i,i,i
COc1ccc(S(=O)(=O)N2CCOCC2)cc1NC(=O)CCc1nc2ccccc2c(=O)[nH]1,i,i,i,i,i,nt,nt,nt
CCOc1ccc(-c2csc(NC(=O)c3ccco3)n2)cc1,i,i,i,4.98*,i,5.0%*,i,i
CC(=O)Nc1ccc2[nH]c3ccccc3c2c1,i,i,i,i,i,nt,nt,nt
Cc1ccc(NC(=O)OCc2cc(-c3ccccc3)on2)cc1,i,i,i,i,i,i,i,i
COc1ccc(NC(=O)c2c(NC(=O)CCC(=O)O)sc3c2CCCCC3)cc1,i,i,i,i,i,i,i,i
CCC(=O)NC(c1ccccc1)c1c(OC(C)=O)ccc2ccccc12 (stereo unspecified),i,i,i,i,i,nt,45.0%*,7.0%*
COc1cccc(Cn2c(=O)c3[nH]cnc3n(-c3ccccc3C)c2=O)c1,i,i,i,i,i,nt,i,i
COc1ccc(C(=O)N/N=C2/SCC(=O)N2Cc2ccc3c(c2)OCO3)cc1OC,i,i,i,i,i,nt,nt,nt
CCOC(=O)C(=Cc1cc(=O)c(OC)co1)C(=O)OCC,nt,i,nt,8.01*,nt,15.0%*,i,14.5%*
O=Cc1s/c(=N\S(=O)(=O)c2ccccc2)n(CCCCl)c1Cl,nt,i,nt,5.36*,nt,9.0%*,i,19.5%*
N#Cc1ccc(C(=O)Nc2nnc(-c3cccs3)o2)cc1,i,i,i,i,i,nt,nt,nt
CCN(CC)CCNC(=O)C(=O)NCC1OCCN1S(=O)(=O)c1cccs1 (stereo unspecified),i,i,i,i,i,nt,nt,nt
CCN1C(=O)/C(=C\c2ccncc2)SC1=Nc1ccc(C)c(C)c1,i,i,i,8.16*,i,30.5%*,i,i
N#Cc1c(-c2ccco2)cc(-c2ccc(F)cc2)nc1N,i,i,i,6.32*,i,7.0%*,i,24.5%*

# High-throughput results deposited in PubChem BioAssay by Johns Hopkins Ion Channel Center.
